An excerpt weighted towards active compounds, which were near 3% of everything screened.
PLCg1 inh – blocks human PLC-gamma1 enzyme activity | hit rate 0.84% among 370,000 | AID 720700 | purified PLC-gamma1, fluorogenic substrate, fluorescence | P19174 | inhibition, % at 12.2 µM; in the data active means inhibition above about 9.5%
DDE Tn6 FP inh – DD(E)-Tn6 binding inhibition, primary FP screen | hit rate 0.21% among 370,000 | Fibrin DD(E) TRITC-Tn6 fluorescence polarization displacement | P02675 | AID 720509 | inhibition, % at 8.3 µM;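 active means inhibition above a per-campaign cutoff: mean of compounds within control limits plus 3 SD, cut at about 15% in these data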;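 further: 0% = median of all compound wells on the plate and 100% = blocking peptide control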
NRP1-CendR mod – modulators of CendR peptide binding to human neuropilin-1; FAM-RPARPAR peptide binding to NRP-1, fluorescence polarization; inhibition, % at 25 µM; hit rate 0.85% among 360,000;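 active means inhibition or corrected inhibition above about 18%, plus a signal ratio from 0.5 to 1.5, limit read from the data, passing the limit was not always enough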
proKLK7 act – activates the human kallikrein-7 zymogen; purified proKLK7, EDANS-DABCYL substrate fluorescence; 100% is mature enzyme control, 0% vehicle; activation, % at 7 µM; hit rate 0.9% among 370,000; P49862;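 active means activation above the mean of all tested compounds plus 3 SD, computed per campaign excluding outliers beyond control limits, cut at about 13% in these data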
Tn7 DDE FP – inhibitors of Tn7 peptide binding to human fibrin DD(E) | P02675 | FP displacement of FITC-Tn7 peptide from fibrin DD(E); 0% = median of compound wells per plate | inhibition, % at 8.3 µM | hit rate 0.13% among 370,000;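 active means inhibition above the mean of compounds falling within the control limits plus 3 SD of them, cut at about 14% in these data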;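 further: 0% = plate median of compound wells and 100% = 10 µM Aha-Tn7 peptide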
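Assay system: Human clot-derived fibrin DD(E) complex | Buffer or medium: Tris/NaCl/CaCl2 buffer, pH 7.8 | Repeats: One replicate per compound | Benchmarks: Aha-Tn7 high control | Measure: % inhibition scaled between sample-field median and high-control FP | Schedule: 10 min plus 3 h, room temperature | Signal: Fluorescence polarization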
PLCb3 inh – PLC-beta3 (human) inhibition, primary screen; Q01970; Purified PLC-beta3, fluorogenic substrate, fluorescence; inhibition, % at 12.2 µM; hit rate 0.18% among 370,000; AID 720704; in the data active means inhibition above about 11%;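 further: 0% = median of compound wells on plate and 100% = full blocker control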
proKLK7 act conf – confirmation of human kallikrein-7 zymogen activators; shares compounds with proKLK7 act; purified proKLK7, EDANS-DABCYL substrate fluorescence; scaled: vehicle 0, mature enzyme 100; activation, % at 7 µM; hit rate 68% among 3,200;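 active means activation, as change over the incubation, above the mean of all tested compounds plus 3 SD, cut at about 13% in these data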
EDANS interfere – fluorescence interference counter-screen for KLK7 activators; shares compounds with proKLK7 act; EDANS-DABCYL substrate fluorescence interference, no enzyme, 4 h; solvent 0%, active enzyme control 100%; activation, % at 7 µM; hit rate 80% among 3,200; AID 686952;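 active means activation above the all-compound mean plus 3 SD, ignoring values outside control-based bounds, cut at about 4.8% in these data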;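 further: value is the 4 h activation minus the activation read at time zero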
K7 EDANS ctr – counter-screen for kallikrein-7 activators: EDANS-DABCYL interference, dose response. shares compounds with proKLK7 act. EDANS-DABCYL peptide fluorescence interference, no enzyme. EC50, µM. hit rate 20% among 250. AID 720493;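 active means compounds that raise the fluorescence signal in this interference counterscreen, with EC50 at or below 10 µM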;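 further: intact quenched peptide substrate alone read at 355 nm excitation and 520 nm emission; signal is fluorescence gain from T0 to T4 after four hours at room temperature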
The depositor's hits bear a star; i = inactive; . = no result given.

SMILES	PLCg1 inh	DDE Tn6 FP inh	NRP1-CendR mod	proKLK7 act	Tn7 DDE FP	PLCb3 inh	proKLK7 act conf	EDANS interfere	others
CC1(C)Cc2ccccc2-c2nc(NCCCO)n(-c3ccccc3)c(=O)c21	-382	4	0	15*	5	i	-53	-30
COc1ccc(-c2ccnc3ncnn23)cc1	-393	0	4	33*	0	i	27*	35*
CN1CCN(C(=O)c2ccc(-c3cccs3)s2)CC1	-306	-4	-2	32*	6	-329	6	5.3*
C=CCn1c(=NC(=O)c2ccc(S(=O)(=O)N3CCc4ccccc4C3)cc2)sc2cc(S(N)(=O)=O)ccc21	-188	0	-8	66*	-2	-256	70*	-208	K7 EDANS ctr=>69
CCN(CC)CCCNc1cc(C)c(C#N)c2nc3ccccc3n12	i	5	-94	69*	-3	i	38*	40*
N=c1c(C(=O)NCC2CCCO2)cc2c(=O)n3ccccc3nc2n1Cc1ccco1 (configuration not stated)	i	-10	17	15*	-3	i	41*	38*
O=c1[nH]cnc2cc(-c3ccccc3)sc12	-1	4	-4	0	-1	-1	.	.
COc1ccc(C(C(=O)NC2CCCCC2)N(C(=O)c2sc(C)nc2C)c2ccccc2)cc1 (configuration not stated)	1	-4	0	0	5	1	.	.
O=C1CCN(Cc2ccccc2)CCN1[C@H](CO)c1ccccc1	2	-3	4	1	-1	2	.	.
COc1cccc(/C=C2\CC3(OC(=O)c4ccco4)CCCN2C3)c1 (configuration not stated)	1	-6	.	-1	-3	-4	.	.
CCN(CC)CCNC(=O)c1cc2c(s1)-c1ccccc1SC2	i	4	11	76*	-8	i	57*	55*
O=C(NCC1CCN(C(=O)C(=O)c2cc3ccccc3o2)CC1)c1ccc2c(c1)OCCCO2	-2	-3	.	0	-2	0	.	.
COc1ccc(-c2coc3c(CN4CCCCC4C)c(O)ccc3c2=O)cc1 (configuration not stated)	i	15	5	46*	5	i	69*	58*
Cc1cccn2c(=O)c3cc(C(=O)NC(C)C)c(=N)n(Cc4ccncc4)c3nc12	i	3	-1	116*	2	i	32*	37*
COc1ccc(C#CCN(C)/C(N)=N/C(=O)OCc2ccccc2)cc1	-1	-5	.	0	3	-3	.	.
O=S(=O)(c1ccccc1Br)N(Cc1cn(Cc2ccccc2)nn1)C1CC1	0	-6	.	1	-1	-1	.	.
O=c1ccc2ccc(O)cc2o1	i	-8	1	51*	-7	i	64*	70*
COc1c2ccoc2nc2c(OC)c(OC[C@@H](O)C(C)(C)O)ccc12	i	1	-10	24*	6	i	37*	40*
O=C(Nc1cccc(Cl)c1)N1CCOCC1	-3	0	-3	0	2	-7	.	.
Nc1ccc2c(C(F)(F)F)cc(C(F)(F)F)nc2n1	i	3	3	38*	8	i	47*	42*
CCc1nc(CN2CCCC(C(=O)c3ccc4c5c(cccc35)CC4)C2)c(C)[nH]1 (configuration not stated)	-131	-5	-4	15*	-5	-165	-4	0
Cc1nc2c(OCCOc3ccccc3)cccn2c1N(C)C(=O)CCC1CCCC1	-6	-1	22	0	3	-10	.	.
CC1(C)Oc2cc3oc(C(=O)O)cc(=O)c3cc2-c2ccccc21	i	0	-2	100*	-2	i	68*	67*
COc1c2ccoc2nc2c(OC)c(OCC(OC(C)=O)C(C)(C)O)ccc12 (configuration not stated)	i	-2	-5	18*	-1	i	13*	13*
COc1cc([N+](=O)[O-])ccc1NC(=O)C[n+]1ccccc1C	3	7	7	1	3	3	.	.
SMILES	PLCg1 inh	DDE Tn6 FP inh	NRP1-CendR mod	proKLK7 act	Tn7 DDE FP	PLCb3 inh	proKLK7 act conf	EDANS interfere	others
Cc1c(NS(=O)(=O)c2cc3c(cc2Br)CCN3C(=O)C2CC2)c(=O)n(-c2ccccc2)n1C	1	8	.	-1	-2	2	.	.
COc1ccc(-c2ccnc3nc(/N=C/N(C)C)nn23)cc1	-387	-2	.	44*	1	i	66*	63*
CCOC(=O)c1c(NC(=O)c2ccco2)n(C2CCCCC2)c2nc3ccccc3nc12	-433	5	-19	21*	7	i	-19	-28
O=C(CNC(=O)c1cncc(Br)c1)Nc1ccc(F)c(F)c1F	3	0	-8	0	5	-1	.	.
C[C@@H](N)P(=O)(O)C[C@H](Cc1ccccc1)C(=O)O	3	7	.	0	-6	-2	.	.
CCN(CC)C(=O)[C@H]1C[C@H](CC(=O)NC(C)(C)C)C(=O)N2CCc3c([nH]c4cc(-c5ccco5)ccc34)[C@]12C	i	4	-30	109*	-9	i	57*	65*
COC(=O)[C@]12C[C@H](CC(=O)N3CCOCC3)C(=O)N(Cc3ccco3)C1=C[C@H](COCc1ccccc1)O[C@@H]2C	-1	-3	.	0	-8	1	.	.
CN(C)S(=O)(=O)c1cccc(-c2cn3cccnc3n2)c1	i	-2	9	39*	-6	i	57*	62*
Cc1ccc([C@@H]2C3COCC=C3C(C#N)=C(N)C2(C#N)C#N)o1 (some centres not stated)	-105	10	-1	13*	5	-138	53*	50*
CCC(C)NC(=O)C1CCC(=O)N(c2cc(OC)c(OC)c(OC)c2)C1c1ccc(OC)cc1 (configuration not stated)	-1	-2	-2	0	-3	1	.	.
CC1COc2c(N3CCN(C)CC3)c(F)cc3c(=O)c(C(=O)O)cn1c23 (configuration not stated)	i	-5	-3	160*	0	i	32*	34*
CCOC(=O)CC(=O)CSc1nc(N)c(C#N)c(-c2ccc(F)cc2)c1C#N	-90	-2	-5	14*	6	-141	13*	13*
CCOC(=O)N1CCN(C(=O)c2ccc3nc4ccsc4c(=O)n3c2)CC1	-363	-6	-6	15*	1	-463	25*	20*	K7 EDANS ctr=>70
CCCCNC(=O)C[C@H]1C[C@@]2(C(=O)OC)C(=C[C@H](COCc3ccccc3)O[C@@H]2C)N(CCc2ccc(OC)c(OC)c2)C1=O	0	9	.	1	2	2	.	.
Cc1ccc(CSCC(=O)N(CCC(C)C)c2c(N)n(Cc3ccccc3)c(=O)[nH]c2=O)cc1	-1	-1	-11	-2	8	-3	.	.
CCn1c(SCc2c(F)cccc2F)nc2sc3c(c2c1=O)CCCC3	0	-2	.	0	1	3	.	.
O=C(CSc1nc2nc(-c3cccs3)cc(C(F)(F)F)c2c(=O)[nH]1)C(F)(F)F	i	-3	-2	67*	-3	i	278*	260*
Cc1ccc(-c2nc(C3CCCN(S(=O)(=O)c4cccs4)C3)no2)cc1 (configuration not stated)	1	0	.	0	6	-4	.	.
